Published values collected from several papers.
Each line is one published result; the experiments were not run side by side.

SMILES	tested on	test	conditions	endpoint	value
CC(=NNC(=O)c1ccccc1O)c1ccc(Nc2nnc(-c3ccc(Cl)cc3)c3ccccc23)cc1	MCF7	cell growth or viability, MTT	5 µM	cell death	66.2%
CCN(CC)c1ccc(/C=N/c2ccc(Cl)cc2)c(O)c1	–	DPPH scavenging	–	IC50	30.3 µM
CCOC(=O)c1nn(-c2cccc(Cl)c2)/c(=N/N=C(\C)c2ccc(NC(=O)c3ccccc3)cc2)s1	MCF7	cell growth or viability, MTT	78 nM	viability	87.7%
CC(=NNC(=O)c1ccccc1)c1ccc(Nc2nnc(-c3ccc(Cl)cc3)c3ccccc23)cc1	MCF7	cell growth or viability, MTT	5 µM, 24 h	viability	5.18%
FC(F)(F)c1ccc(/C=N/N=C/c2ccc(C(F)(F)F)cc2)cc1	–	DPPH scavenging	–	IC50	> 3000 µM
CCOC(=O)c1nn(-c2cccc(Cl)c2)/c(=N/N=C(\C)c2ccc(NC(=O)c3ccc(Cl)cc3)cc2)s1	MCF7	cell growth or viability, MTT	10 µM	viability	3.71%
CC(=NNC(=O)c1ccccc1Br)c1ccc(Nc2nnc(-c3ccc(Cl)cc3)c3ccccc23)cc1	MCF7	cell growth or viability, MTT	0.625 µM, 24 h	viability	75.9%
CC(=O)c1nn(-c2ccccc2Cl)/c(=N/N=C(\C)c2ccc(NC(=O)c3ccccc3)cc2)s1	MCF7	cell growth or viability, MTT	5 µM	viability	6.17%
Brc1ccc(/C=N/N=C/c2ccc(Br)cc2)cc1	–	DPPH scavenging	–	IC50	> 3000 µM
COc1ccc(COC[C@@](O)(CNCc2ccc(F)cc2)[C@@H]2CC[C@@H](C)C[C@H]2OCc2ccc(OC)cc2)cc1	MCF7	cell growth or viability, MTT	30 µM, 72 h	inhibition	101%
COc1cccc(/C=N/N=C/c2cccc(OC)c2)c1	–	DPPH scavenging	–	IC50	755 µM
CC(=NNC(=O)c1cccnc1)c1ccc(Nc2nnc(-c3ccc(Cl)cc3)c3ccccc23)cc1	MCF7	cell growth or viability, MTT	0.625 µM	cell death	50.6%
Brc1cccc(/C=N/N=C/c2cccc(Br)c2)c1	–	DPPH scavenging	–	IC50	2400 µM
CCN(CC)c1ccc(/C=N/c2ccc(Br)cc2)c(O)c1	–	DPPH scavenging	–	IC50	43.6 µM
FC(F)(F)c1ccccc1/C=N/N=C/c1ccccc1C(F)(F)F	–	DPPH scavenging	–	IC50	1680 µM
COc1ccc(CNC[C@@](C)(O)[C@@H]2CC[C@@H](C)C[C@H]2OCc2ccccc2)cc1	MCF7	cell growth or viability, MTT	30 µM, 72 h	inhibition	97%
Cc1cccc(/C=N/N=C/c2cccc(C)c2)c1	–	DPPH scavenging	–	IC50	711 µM
O=C(Nc1ccccc1)Nc1ccc(Oc2nnc(-c3ccc(Cl)cc3)c3ccccc23)cc1	MCF7	cell growth or viability, MTT	78 nM, 24 h	viability	96.4%
